An excerpt weighted towards active compounds, which were near 2.5% of everything screened.
NALP1 inh – inhibitors of NALP1 inflammasome in yeast. AID 2071. S. cerevisiae NALP1/ASC/caspase-1 growth, X-gal OD620, 72 h. inhibition, % at 10 µM. hit rate 0.61% among 280,000; in the data active = inhibition mostly above about 24%, no sharp cut-off; inactive = mostly below about 32%
NLRP3 yeast inh – inhibitors of NALP3 inflammasome in yeast | Yeast reconstituted NLRP3/ASC/caspase-1, beta-gal luminescence, 24 h | inhibition, % at 10 µM | hit rate 0.39% among 330,000;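 active = inhibition of 50% or more; inactive = inhibition below 50%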
MC4R ag barr – agonists of human melanocortin 4 receptor (MC4R) beta-arrestin. U2OS MC4R beta-arrestin complementation, luminescence; percent of melanotan II response, DMSO zero. activation, % at 8.9 µM. hit rate 0.98% among 360,000. AID 540308;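 active = activation above a per-plate cutoff, the mean activation of sample wells on that plate plus 3 SD, cut at about 8% in these data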
Target sequence (P32245 whole entry, looked up): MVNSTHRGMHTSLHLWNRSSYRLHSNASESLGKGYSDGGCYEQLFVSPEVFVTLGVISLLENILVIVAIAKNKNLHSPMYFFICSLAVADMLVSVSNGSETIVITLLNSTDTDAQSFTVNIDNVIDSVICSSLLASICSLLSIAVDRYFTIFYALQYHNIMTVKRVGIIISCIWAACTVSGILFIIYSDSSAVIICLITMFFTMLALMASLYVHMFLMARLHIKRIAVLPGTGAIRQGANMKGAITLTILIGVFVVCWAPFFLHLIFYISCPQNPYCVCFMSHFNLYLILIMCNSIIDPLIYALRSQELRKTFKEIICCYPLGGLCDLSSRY
Tb MetRS inh – blocks T. brucei methionyl-tRNA synthetase activity; AID 624268; hit rate 0.4% among 360,000; purified T. brucei MetRS, ATP depletion, Kinase-Glo luminescence; inhibition, % at 11.9 µM;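 active = inhibition above a per-plate cutoff of the control wells' mean inhibition plus 3 SD, cut at about 5.5% in these data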
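System: purified T. brucei MetRS enzyme / Detection: Kinase-Glo luciferase luminescence reporting remaining unconsumed ATP / Medium: HEPES buffer with MgCl2, KCl, DTT, spermine, BSA, pyrophosphatase / Replication: singlicate, one well per compound / Evaluation: percent inhibition relative to median high and low control wells / Schedule: 2 h aminoacylation at 25 °C after 15 min preincubation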
A1 inh – inhibitors of the anti-apoptotic protein A1, read as caspase activation | MEF A1-2A-BIM cells, Caspase-Glo 3/7 luminescence, 3 h; percent of clofoctol response, vehicle zero | caspase activation, % (concentration not given with the values) | hit rate 0.066% among 330,000 | AID 2462;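 active = over half of replicate activation scores above 10%, or exactly half above 10 with the replicate mean above 10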
MC4R antag cAMP – human MC4R antagonism in cAMP assay; P32245; AID 540295; inhibition, % at 6.5 µM; hit rate 0.48% among 360,000; MC4R-expressing cells, MTII-stimulated cAMP, LANCE TR-FRET;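 active = inhibition above its plate's cutoff, the mean of tested wells on that plate plus 3 SD, cut at about 29% in these data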
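Assay system: human MC4R-expressing U2OS cells; reagent: Melanotan II stimulation of cells; dosing: 6.5 µM single dose; timing: compound 30 min, challenge 1 h, detection 1 h; signal: TR-FRET cAMP assay; replicates: one well per compound, no replicates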
Tb MetRS conf – Trypanosoma brucei MetRS inhibition confirmed; shares compounds with Tb MetRS inh; inhibition, % at 11.9 µM; T. brucei MetRS enzyme, luminescence (ATP depletion); hit rate 93% among 1,400; AID 624412; in the data active = inhibition above about 7%
Jurkat cytotox – counter-screen for T. brucei MetRS inhibitors: Jurkat cell cytotoxicity; shares compounds with Tb MetRS inh; Jurkat cells viability, ATP luminescence; inhibition, % at 8.3 µM; hit rate 12% among 1,400; AID 624413; in the data active = inhibition above about 15%
TbMetRS FP orth – inhibits T. brucei methionyl tRNA synthetase in orthogonal FP test | shares compounds with Tb MetRS inh | purified T. brucei MetRS, fluorescence polarization | inhibition, % at 11.9 µM | hit rate 44% among 1,400 | AID 651607; in the data active = inhibition above about 17%
Numbers stand for hits; 0 = inactive; ? = inconclusive; - = not tested or not shown.

SMILES | NALP1 inh | NLRP3 yeast inh | MC4R ag barr | Tb MetRS inh | A1 inh | MC4R antag cAMP | Tb MetRS conf | Jurkat cytotox | TbMetRS FP orth
COC(=O)c1ccc(-c2ccc(/C=N/NC(=O)Cc3nnc(N)s3)o2)cc1 | - | 0 | 0 | 0 | 0 | 0 | - | - | -
CCc1ccc(C(=O)NNc2cc(Cl)cc(Cl)c2)cc1 | 0 | 0 | 0 | 14.7 | 0 | 0 | 39.4 | 0 | 18.8
Nc1nnc(CC(=O)N/N=C/c2ccc(-c3ccccc3)o2)s1 | 0 | 0 | 0 | 8.1 | 0 | 0 | 0 | 0 | 0
COc1ccc2sc(-c3ccccc3OC)c(-c3ccc(OCCN(C)C)cc3)c2c1 | - | - | 0 | 0 | - | 0 | - | - | -
Cc1ccccc1NC(=O)COC(=O)/C=C/c1cn(-c2ccccc2)nc1-c1cccnc1 | 0 | 0 | 0 | 0 | 0 | 0 | - | - | -
COc1cccc(/C(C)=N/N=C(\C)c2cccc(OC)c2)c1 | 0 | 0 | 0 | 0 | 0 | 0 | - | - | -
Cc1cc(SCC(=O)NC2CCCC2)nc2ccccc12 | 0 | 0 | 0 | 0 | 0 | 0 | - | - | -
O=C(Nc1cc(F)ccc1F)c1ccc(-n2cncn2)c([N+](=O)[O-])c1 | - | 0 | 0 | 36.1 | 0 | 0 | 56.6 | 0 | 33.0
CC1(C)CC(N2CCN(CCO)CC2)=CC(=S)N1 | 0 | 0 | 0 | 6.2 | 0 | 0 | 0 | 0 | 0
Clc1ccc2c(N/N=C/c3cccnc3)ccnc2c1 | 0 | 0 | 0 | 0 | 0 | 0 | - | - | -
CCSc1nsc(NC(=O)Nc2cccc(OC)c2)n1 | 0 | 0 | 0 | 0 | 0 | 0 | - | - | -
O=c1[nH]c(Nc2ccccc2)cc2ccccc12 | 0 | 0 | 0 | 8.1 | 0 | 0 | 0 | 0 | 0
NC(c1ccccc1)c1csc(Nc2ccc(C(=O)NCCCO)cn2)n1 (stereo not drawn) | - | - | 0 | 0 | - | 0 | - | - | -
N#Cc1ccccc1CSc1nc2ncc(Br)cc2[nH]1 | 0 | 0 | 0 | 8.3 | 0 | 0 | 37 | 0 | 17
COCCCN1CC(=O)N2C(c3cccc(OC)c3)c3[nH]c4ccccc4c3C[C@H]2C1=O (stereo partly drawn) | 0 | 0 | 0 | 12 | 0 | 0 | 24 | 0 | 0
Cc1ccc(N2CC(c3nc4ccccc4[nH]3)CC2=O)c(C)c1 (stereo not drawn) | 0 | 0 | 0 | 8.3 | 0 | 0 | 9.2 | 0 | 0
Brc1ccc(-n2c(SCc3nc4ccccc4[nH]3)nnc2-c2ccncc2)cc1 | 0 | 0 | 0 | 27.2 | 0 | 0 | 41.9 | 0 | 0
O=c1c(Cc2ccc(Cl)cc2Cl)c(O)ccn1Cc1ccncc1 | 0 | 0 | 0 | 27 | 0 | 0 | 39 | 0 | 27
COc1cccc(NC(=O)CSCC(=O)Nc2ccccc2)c1 | 0 | 0 | 0 | 6.1 | 0 | 0 | 18 | 0 | 0
O=C(NNc1cc(Cl)cc(Cl)c1)c1cccs1 | 0 | 0 | 0 | 25.0 | 0 | 0 | 56.3 | 0 | 30.0
COc1ccc(NC(=O)CC2C(=O)N(C)C(=S)N2CCc2ccccc2F)cc1 (stereo not drawn) | 0 | 0 | 0 | 35 | 0 | 0 | 46 | 0 | 20
O=C(Nc1ccc(F)cc1)Nc1cc(S(=O)(=O)N2CCOCC2)ccc1N1CCCC1 | 0 | 0 | 0 | 11 | 0 | 0 | 27 | 0 | 0
O=C(CN1C(=O)/C(=C2\SC(=S)N(CCS(=O)(=O)O)C2=O)c2ccccc21)Nc1cccc(Br)c1 | 0 | - | 0 | 19 | 0 | 0 | 20 | 0 | 0
O=C(Cc1ccccc1)N/N=C/C=C/c1ccccc1[N+](=O)[O-] | 0 | 0 | 0 | 7.0 | 0 | 0 | 11 | 0 | 0
O=C(Nc1ccc(F)cc1)Nc1nnc(COc2ccccc2F)s1 | 0 | 0 | 0 | 0 | 0 | 0 | - | - | -
SMILES | NALP1 inh | NLRP3 yeast inh | MC4R ag barr | Tb MetRS inh | A1 inh | MC4R antag cAMP | Tb MetRS conf | Jurkat cytotox | TbMetRS FP orth
CCC1(C)Cc2ccccc2-c2nc[nH]c(=O)c21 (stereo not drawn) | 0 | 0 | 0 | 0 | 0 | 0 | - | - | -
CNS(=O)(=O)c1cnccc1N1CCN(c2cccc(Cl)c2)CC1 | - | 0 | 0 | 0 | 0 | 0 | - | - | -
CN1CC[C@]2(CCN3CCc4c(oc5ccccc45)[C@@H]3C2)N(C)C1=O | - | 0 | 0 | 0 | 0 | 0 | - | - | -
CC(=O)n1cc(C2CC(=O)OC3=C2CC(=O)C(C)(C)C3)c2ccccc21 (stereo not drawn) | - | - | 0 | 0 | - | 0 | - | - | -
CCOc1ccc(CN2CCN(Cc3cc4ccccc4[nH]3)CC2CCO)cc1 (stereo not drawn) | 0 | - | 0 | 14.1 | - | 0 | 25.8 | 0 | 0
Cc1ccc(C(=O)NCCc2nc3ccccc3[nH]2)cc1[N+](=O)[O-] | 0 | 0 | 0 | 77 | 0 | 0 | 78 | 20 | 59
O=C(CN1C(=O)/C(=C2/SC(=S)N(CCS(=O)(=O)O)C2=O)c2ccccc21)Nc1cccc(C(F)(F)F)c1 | - | 0 | 0 | 42 | 0 | 0 | 14 | 0 | 0
Cc1ccc(NC(=O)/C(C#N)=C/c2cn(CC(=O)NCc3ccco3)c3ccccc23)cc1C | 0 | 0 | 0 | 0 | ? | 0 | - | - | -
COc1ccc(-c2cc3c(=O)n(CC(=O)NCc4ccc(F)cc4)ncn3n2)cc1 | 0 | 0 | 0 | 0 | 0 | 0 | - | - | -
CCN1C(=O)C(CC(=O)Nc2ccc(OC)cc2)N(CCc2ccccc2F)C1=S (stereo not drawn) | 0 | 0 | 0 | 33 | 0 | 0 | 34 | 18 | 21
COc1ccccc1CN1C[C@@H]2C[C@@H](c3ccccc3OC)N3CCC[C@@]23C1=O | - | 0 | 0 | 0 | 0 | 0 | - | - | -
Nc1nnc(CC(=O)N/N=C/c2ccc(-c3ccc(Cl)cc3Cl)o2)s1 | - | 0 | 0 | 11 | 0 | 0 | 0 | 0 | 0
C=CC[C@@H](CC(=O)N[C@H](CO)Cc1ccccc1)C(=O)N[C@H](COC(=O)[C@@H](CC=C)Cc1ccc(F)cc1)Cc1c[nH]c2ccccc12 | - | 0 | 0 | 0 | 0 | 0 | - | - | -
CCNC(=O)C1(C)CCCN(C(=O)c2cc(OC)ccc2Br)C1 (stereo not drawn) | - | - | 0 | 0 | - | 0 | - | - | -
CCN(CC(=O)NCc1ccc(Cl)cc1)C(=O)CCc1ccccc1O | 0 | 0 | 0 | 37.0 | 0 | 0 | 66.7 | 0 | 33.2
O=C(Nc1ccccc1)Nc1cc(S(=O)(=O)N2CCOCC2)ccc1N1CCCC1 | 0 | 0 | 0 | 8.5 | 0 | 0 | 20 | 0 | 0
O=c1ccc(-c2ccc(S(=O)(=O)Nc3ccc(F)cc3)o2)n[nH]1 | 0 | 0 | 0 | 0 | 0 | 0 | - | - | -
CN(CC(=O)Nc1ccc(Cl)c(C(F)(F)F)c1)C(=O)c1ccc2c(c1)NC(=O)CS2 | - | 0 | 0 | 6.6 | 0 | 0 | 17 | 0 | 0
CCOC(=O)c1ccccc1Nc1cn(C(C)=O)c2ccccc12 | 0 | 0 | 0 | 0 | 0 | 0 | - | - | -
Cc1ccc(C(C)C)c(OC/C(O)=C(\C#N)c2nc3ccccc3[nH]2)c1 | 0 | 0 | 0 | 0 | 0 | 0 | - | - | -

Assay outcomes: PubChem, several laboratories
